Measurements reported in ChEMBL document CHEMBL2424522, “Demonic axe-like conjugated alkynes in combating microbes” (2013).
Converted amounts (≈) assume the structure as drawn.

Tests used:
Type in all cases: functional
[1] = tested on: Saccharomyces cerevisiae; assay: Antifungal activity against Saccharomyces cerevisiae MTCC 36 at 50 ug/ml after 48 hrs by agar well diffusion method; settings: MTCC 36, 48 h, read-out: IZ
Method in brief: (§1)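 Test samples and DMSO controls incubated at 27 °C for 48 h. Inhibition zone diameter measured in mm. Three to four replicates per treatment.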

[2] = tested on: Candida albicans; assay: Antifungal activity against Candida albicans MTCC 227 at 50 ug/ml after 48 hrs by agar well diffusion method; settings: MTCC 227, 48 h, read-out: IZ; method in brief: as §1
[3] = tested on: Diutina rugosa; assay: Antifungal activity against Candida rugosa NCIM 3462 at 50 ug/ml after 48 hrs by agar well diffusion method; settings: NCIM 3462, 48 h, read-out: IZ; method in brief: as §1
[4] = tested on: Escherichia coli; assay: Antibacterial activity against Escherichia coli MTCC 443 by broth dilution method
Method in brief: (§2)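 Broth dilution per NCCL standards; all phosphorus ylides and conjugated alkynes tested in vitro.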

[5] = tested on: Aspergillus niger; assay: Antifungal activity against Aspergillus niger MTCC 344 at 100 ug/ml after 48 hrs by agar well diffusion method; settings: MTCC 344, 48 h, read-out: IZ; method in brief: as §1
[6] = tested on: Klebsiella pneumoniae; assay: Antibacterial activity against Klebsiella pneumoniae MTCC 618 by broth dilution method; method in brief: as §2
[7] = tested on: Pseudomonas aeruginosa; assay: Antibacterial activity against Pseudomonas aeruginosa MTCC 741 by broth dilution method; method in brief: as §2
[8] = tested on: Aspergillus niger; assay: Antifungal activity against Aspergillus niger MTCC 344 at 50 ug/ml after 48 hrs by agar well diffusion method; settings: MTCC 344, 48 h, read-out: IZ; method in brief: as §1
[9] = tested on: Staphylococcus epidermidis; assay: Antibacterial activity against Staphylococcus epidermidis MTCC 435 by broth dilution method; method in brief: as §2
[10] = tested on: Bacillus subtilis; assay: Antibacterial activity against Bacillus subtilis MTCC 441 by broth dilution method; method in brief: as §2
[11] = tested on: Aspergillus flavus; assay: Antifungal activity against Aspergillus flavus MTCC 277 at 100 ug/ml after 48 hrs by agar well diffusion method; settings: MTCC 277, 48 h, read-out: IZ; method in brief: as §1
[12] = tested on: Saccharomyces cerevisiae; assay: Antifungal activity against Saccharomyces cerevisiae MTCC 36 at 100 ug/ml after 48 hrs by agar well diffusion method; settings: MTCC 36, 48 h, read-out: IZ; method in brief: as §1
[13] = tested on: Candida albicans; assay: Antifungal activity against Candida albicans MTCC 227 at 100 ug/ml after 48 hrs by agar well diffusion method; settings: MTCC 227, 48 h, read-out: IZ; method in brief: as §1
[14] = tested on: Aspergillus flavus; assay: Antifungal activity against Aspergillus flavus MTCC 277 at 50 ug/ml after 48 hrs by agar well diffusion method; settings: MTCC 277, 48 h, read-out: IZ; method in brief: as §1
[15] = tested on: Staphylococcus aureus; assay: Antibacterial activity against Staphylococcus aureus MTCC 96 by broth dilution method; method in brief: as §2
[16] = tested on: Diutina rugosa; assay: Antifungal activity against Candida rugosa NCIM 3462 at 100 ug/ml after 48 hrs by agar well diffusion method; settings: NCIM 3462, 48 h, read-out: IZ; method in brief: as §1

Structure (SMILES) | MIC [4] [µg/mL] | MIC [6] [µg/mL] | MIC [7] [µg/mL] | MIC [9] [µg/mL] | MIC [10] [µg/mL] | MIC [15] [µg/mL] | zone of inhibition at 50 µg/mL [1] [mm] | zone of inhibition at 50 µg/mL [2] [mm] | zone of inhibition at 50 µg/mL [3] [mm] | zone of inhibition at 100 µg/mL [5] [mm] | zone of inhibition at 50 µg/mL [8] [mm] | zone of inhibition at 100 µg/mL [11] [mm] | zone of inhibition at 100 µg/mL [12] [mm] | zone of inhibition at 100 µg/mL [13] [mm] | zone of inhibition at 50 µg/mL [14] [mm] | zone of inhibition at 100 µg/mL [16] [mm]
CN[C@@H]1[C@H](O[C@H]2[C@H](O[C@H]3[C@H](O)[C@@H](O)[C@H](N=C(N)N)[C@@H](O)[C@@H]3N=C(N)N)O[C@@H](C)[C@]2(O)C=O)O[C@@H](CO)[C@H](O)[C@H]1O [STREPTOMYCIN] | 6.25 (≈ 10.7 µM) | 3.12 (≈ 5.37 µM) | 1.56 (≈ 2.69 µM) | 3.12 (≈ 5.37 µM) | 6.25 (≈ 10.7 µM) | 6.25 (≈ 10.7 µM) | – | – | – | – | – | – | – | – | – | –
N#CC(C(=O)c1ccco1)=P(c1ccccc1)(c1ccccc1)c1ccccc1 | > 150 | > 150 | > 150 | > 150 | > 150 | > 150 | – | – | – | 0 | – | 0 | 0 | 0 | – | 0
CCOC(=O)C(C(=O)c1ccc(Cl)nc1)=P(c1ccccc1)(c1ccccc1)c1ccccc1 | > 150 | > 150 | > 150 | > 150 | > 150 | > 150 | – | – | – | 0 | – | 0 | 0 | 0 | – | 0
CCOC(=O)C(C(=O)c1cccnc1Cl)=P(c1ccccc1)(c1ccccc1)c1ccccc1 | > 150 | > 150 | > 150 | > 150 | > 150 | > 150 | – | – | – | 0 | – | 0 | 0 | 0 | – | 0
CCOC(=O)C(C(=O)c1cc(F)c(Cl)nc1Cl)=P(c1ccccc1)(c1ccccc1)c1ccccc1 | > 150 | > 150 | > 150 | > 150 | > 150 | > 150 | – | – | – | 0 | – | 0 | 0 | 0 | – | 0

The next lines start with results.

MIC [4] [µg/mL] | MIC [6] [µg/mL] | MIC [7] [µg/mL] | MIC [9] [µg/mL] | MIC [10] [µg/mL] | MIC [15] [µg/mL] | Structure (SMILES) | zone of inhibition at 50 µg/mL [1] [mm] | zone of inhibition at 50 µg/mL [2] [mm] | zone of inhibition at 50 µg/mL [3] [mm] | zone of inhibition at 100 µg/mL [5] [mm] | zone of inhibition at 50 µg/mL [8] [mm] | zone of inhibition at 100 µg/mL [11] [mm] | zone of inhibition at 100 µg/mL [12] [mm] | zone of inhibition at 100 µg/mL [13] [mm] | zone of inhibition at 50 µg/mL [14] [mm] | zone of inhibition at 100 µg/mL [16] [mm]
> 150 | > 150 | > 150 | > 150 | > 150 | > 150 | CCOC(=O)C#CC(C)(C)C | 0 | 0 | 0 | 0 | 0 | 0 | 0 | 0 | 0 | 0
> 150 | > 150 | > 150 | > 150 | > 150 | > 150 | CC(C)OC(=O)C(C(=O)c1cc(F)c(Cl)nc1Cl)=P(c1ccccc1)(c1ccccc1)c1ccccc1 | – | – | – | 0 | – | 0 | 0 | 0 | – | 0
> 150 | > 150 | > 150 | > 150 | > 150 | > 150 | Cc1ccccc1C(=O)C(C#N)=P(c1ccccc1)(c1ccccc1)c1ccccc1 | – | – | – | 0 | – | 0 | 0 | 0 | – | 0
> 150 | > 150 | > 150 | > 150 | > 150 | > 150 | N#CC(C(=O)c1cccnc1Cl)=P(c1ccccc1)(c1ccccc1)c1ccccc1 | – | – | – | 0 | – | 0 | 0 | 0 | – | 0
> 150 | > 150 | > 150 | > 150 | > 150 | > 150 | CCOC(=O)C#Cc1ccccc1C | 0 | 0 | 0 | 0 | 0 | 0 | 0 | 0 | 0 | 0
